Test system: not listed separately
Assay: Growth inhibition of topoisomerase 2 mutated mitoxantrone-resistant MX2 cells by Alamar blue assay
Type: functional
Conditions: Homo sapiens
Method in brief: (§1)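 Leukemia lines (CEM, topo I-mutant CEM/C2, HL60, topo II-mutant MX2) seeded in 96-well plates. HL60/MX2 were kept in RPMI1640 with 10% FCS, 10 mM Hepes and 2 mM glutamine. After one day, DMSO-dissolved compounds were diluted in medium over a 5-point range and added. GI50 = concentration giving 50% growth inhibition versus control.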

SMILES	GI50 [µM]
CN(C)CCOc1ccc2nc3c(cc2c1)Cn1c-3nc2ccccc2c1=O	9
O=c1c2cc(O)c(O)cc2nc2n1Cc1cc3ccccc3nc1-2 [17,18-DIHYDROXYLUOTONIN A]	> 40
Nc1cccc2c(=O)n3c(nc12)-c1nc2ccccc2cc1C3 [16-AMINOLUOTONIN A]	> 40
CC[C@@]1(O)C(=O)OCc2c1cc1n(c2=O)Cc2cc3ccccc3nc2-1 [CAMPTOTHECIN]	0.02
CN(C)Cc1c(O)ccc2nc3c(cc12)Cn1c-3nc2ccccc2c1=O	> 40
CCN(CC)CCOc1ccc2nc3c(cc2c1)Cn1c-3nc2ccccc2c1=O	10
O=C1c2c(O)ccc(O)c2C(=O)c2c(NCCNCCO)ccc(NCCNCCO)c21 [MITOXANTRONE]	0.13

Test system: CEM/C2
Assay: Growth inhibition of topoisomerase 1 mutated CEM/C2 cells by Alamar blue assay
Type: functional
Conditions: Homo sapiens
Method in brief: as §1

SMILES	GI50 [µM]
CN(C)CCOc1ccc2nc3c(cc2c1)Cn1c-3nc2ccccc2c1=O	7
O=c1c2cc(O)c(O)cc2nc2n1Cc1cc3ccccc3nc1-2 [17,18-DIHYDROXYLUOTONIN A]	> 40
Nc1cccc2c(=O)n3c(nc12)-c1nc2ccccc2cc1C3 [16-AMINOLUOTONIN A]	> 40
CC[C@@]1(O)C(=O)OCc2c1cc1n(c2=O)Cc2cc3ccccc3nc2-1 [CAMPTOTHECIN]	> 1
CN(C)Cc1c(O)ccc2nc3c(cc12)Cn1c-3nc2ccccc2c1=O	> 40
CCN(CC)CCOc1ccc2nc3c(cc2c1)Cn1c-3nc2ccccc2c1=O	7
O=c1c2ccccc2nc2n1Cc1cc3ccccc3nc1-2 [LUOTONIN A]	> 40

Test system: CEM/C2
Assay: Ratio of GI50 for camptothecin-resistant human CEM/C2 cells to GI50 for human CEM cells
Type: functional
Conditions: not given
Method in brief: (§2)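 Relative resistance index from GI50 values in paired 5-point growth inhibition assays run in parallel: GI50 in the mutant line (CEM/C2 or MX2) divided by GI50 in its parental line (CEM or HL60).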

SMILES	RatioGI50
CN(C)CCOc1ccc2nc3c(cc2c1)Cn1c-3nc2ccccc2c1=O	2
O=c1c2cc(O)c(O)cc2nc2n1Cc1cc3ccccc3nc1-2 [17,18-DIHYDROXYLUOTONIN A]	>4
Nc1cccc2c(=O)n3c(nc12)-c1nc2ccccc2cc1C3 [16-AMINOLUOTONIN A]	>7
CC[C@@]1(O)C(=O)OCc2c1cc1n(c2=O)Cc2cc3ccccc3nc2-1 [CAMPTOTHECIN]	>500
CN(C)Cc1c(O)ccc2nc3c(cc12)Cn1c-3nc2ccccc2c1=O	>1.5
CCN(CC)CCOc1ccc2nc3c(cc2c1)Cn1c-3nc2ccccc2c1=O	2

Test system: MCF7
Assay: Growth inhibition of adriamycin-resistant MCF7 cells after 4 days
Type: functional
Conditions: Homo sapiens, MCF7, 96 h
Method in brief: (§3)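 Adherent lines (HeLa S3 in MEM/7% FCS; MCF7 and ADR-Res) seeded at 2 · 10^3 cells per well. After one day, compounds in DMSO were diluted in culture medium over a 5-point range and added. Cells stained with 0.2% crystal violet in 20% ethanol for 1 h, washed, solubilized in 10% acetic acid, A570 read. GI50 = concentration giving 50% growth inhibition versus control.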

GI50 [µM]	SMILES
> 20	O=c1c2ccccc2nc2n1Cc1cc3c(CN4CCOCC4)c(O)ccc3nc1-2
4	CN(C)CCOc1ccc2nc3c(cc2c1)Cn1c-3nc2ccccc2c1=O
> 20	O=c1c2cc(O)c(O)cc2nc2n1Cc1cc3ccccc3nc1-2 [17,18-DIHYDROXYLUOTONIN A]
> 20	COc1cccc2c(=O)n3c(nc12)-c1nc2ccccc2cc1C3 [16-METHOXYLUOTONIN A]
> 1	CCc1c2c(nc3ccc(OC(=O)N4CCC(N5CCCCC5)CC4)cc13)-c1cc3c(c(=O)n1C2)COC(=O)[C@]3(O)CC [IRINOTECAN]
> 20	O=c1c2cccnc2nc2n1Cc1cc3ccccc3nc1-2 [16-AZALUOTONIN A]
3	Nc1cccc2c(=O)n3c(nc12)-c1nc2ccccc2cc1C3 [16-AMINOLUOTONIN A]
> 20	CN(C)Cc1c(O)ccc2nc3c(cc12)Cn1c-3nc2ccccc2c1=O
4	CCN(CC)CCOc1ccc2nc3c(cc2c1)Cn1c-3nc2ccccc2c1=O
13	O=c1c2cccc(Cl)c2nc2n1Cc1cc3ccccc3nc1-2 [16-CHLOROLUOTONIN A]
> 20	COc1cc2nc3n(c(=O)c2cc1OC)Cc1cc2ccccc2nc1-3 [17,18-DIMETHOXYLUOTONIN A]
> 20	CC(=O)Nc1cccc2c(=O)n3c(nc12)-c1nc2ccccc2cc1C3 [16-ACETAMIDOLUOTONIN A]
0.04	CC[C@@]1(O)C(=O)OCc2c1cc1n(c2=O)Cc2cc3c(CN(C)C)c(O)ccc3nc2-1 [TOPOTECAN]
> 20	COc1ccc2nc3c(cc2c1)Cn1c-3nc2ccccc2c1=O [10-METHOXYLUOTONIN A]
5	O=c1c2ccccc2nc2n1Cc1cc3ccccc3nc1-2 [LUOTONIN A]
> 20	O=c1c2ccccc2nc2n1Cc1cc3cc(O)ccc3nc1-2 [10-HYDROXYLUOTONIN A]

SMILES	GI50 [µM]
CC[C@@]1(O)C(=O)OCc2c1cc1n(c2=O)Cc2cc3ccccc3nc2-1 [CAMPTOTHECIN]	0.01

Test system: CCRF-CEM
Assay: Growth inhibition of human CEM cells by Alamar blue assay
Type: functional
Conditions: not given
Method in brief: as §1

GI50 [µM]	SMILES
3	CN(C)CCOc1ccc2nc3c(cc2c1)Cn1c-3nc2ccccc2c1=O
9	O=c1c2cc(O)c(O)cc2nc2n1Cc1cc3ccccc3nc1-2 [17,18-DIHYDROXYLUOTONIN A]
6	Nc1cccc2c(=O)n3c(nc12)-c1nc2ccccc2cc1C3 [16-AMINOLUOTONIN A]
30	CN(C)Cc1c(O)ccc2nc3c(cc12)Cn1c-3nc2ccccc2c1=O
3	CCN(CC)CCOc1ccc2nc3c(cc2c1)Cn1c-3nc2ccccc2c1=O
≥ 40	O=c1c2ccccc2nc2n1Cc1cc3ccccc3nc1-2 [LUOTONIN A]

SMILES	GI50 [µM]
CC[C@@]1(O)C(=O)OCc2c1cc1n(c2=O)Cc2cc3ccccc3nc2-1 [CAMPTOTHECIN]	0.002

Test system: HeLa
Assay: Growth inhibition of HeLa cells after 4 days
Type: functional
Conditions: Homo sapiens, 96 h
Method in brief: as §3

GI50 [µM]	SMILES
> 20	O=c1c2ccccc2nc2n1Cc1cc3c(CN4CCOCC4)c(O)ccc3nc1-2
2	CN(C)CCOc1ccc2nc3c(cc2c1)Cn1c-3nc2ccccc2c1=O
6	O=c1c2cc(O)c(O)cc2nc2n1Cc1cc3ccccc3nc1-2 [17,18-DIHYDROXYLUOTONIN A]
12	COc1cccc2c(=O)n3c(nc12)-c1nc2ccccc2cc1C3 [16-METHOXYLUOTONIN A]
> 1	CCc1c2c(nc3ccc(OC(=O)N4CCC(N5CCCCC5)CC4)cc13)-c1cc3c(c(=O)n1C2)COC(=O)[C@]3(O)CC [IRINOTECAN]
> 20	O=c1c2cccnc2nc2n1Cc1cc3ccccc3nc1-2 [16-AZALUOTONIN A]
2	Nc1cccc2c(=O)n3c(nc12)-c1nc2ccccc2cc1C3 [16-AMINOLUOTONIN A]
10	CN(C)Cc1c(O)ccc2nc3c(cc12)Cn1c-3nc2ccccc2c1=O
2	CCN(CC)CCOc1ccc2nc3c(cc2c1)Cn1c-3nc2ccccc2c1=O
> 10	O=c1c2cccc(Cl)c2nc2n1Cc1cc3ccccc3nc1-2 [16-CHLOROLUOTONIN A]
> 10	COc1cc2nc3n(c(=O)c2cc1OC)Cc1cc2ccccc2nc1-3 [17,18-DIMETHOXYLUOTONIN A]
> 20	CC(=O)Nc1cccc2c(=O)n3c(nc12)-c1nc2ccccc2cc1C3 [16-ACETAMIDOLUOTONIN A]
0.03	CC[C@@]1(O)C(=O)OCc2c1cc1n(c2=O)Cc2cc3c(CN(C)C)c(O)ccc3nc2-1 [TOPOTECAN]
> 10	COc1ccc2nc3c(cc2c1)Cn1c-3nc2ccccc2c1=O [10-METHOXYLUOTONIN A]
3	O=c1c2ccccc2nc2n1Cc1cc3ccccc3nc1-2 [LUOTONIN A]
> 10	O=c1c2ccccc2nc2n1Cc1cc3cc(O)ccc3nc1-2 [10-HYDROXYLUOTONIN A]

SMILES	GI50 [µM]
CC[C@@]1(O)C(=O)OCc2c1cc1n(c2=O)Cc2cc3ccccc3nc2-1 [CAMPTOTHECIN]	0.01

Test system: HL-60
Assay: Ratio of GI50 for mitoxantrone-resistant human MX2 cells to GI50 for human HL60 cells
Type: functional
Conditions: not given
Method in brief: as §2

SMILES	RatioGI50
CN(C)CCOc1ccc2nc3c(cc2c1)Cn1c-3nc2ccccc2c1=O	2
Nc1cccc2c(=O)n3c(nc12)-c1nc2ccccc2cc1C3 [16-AMINOLUOTONIN A]	>2.5
CN(C)Cc1c(O)ccc2nc3c(cc12)Cn1c-3nc2ccccc2c1=O	>2
CCN(CC)CCOc1ccc2nc3c(cc2c1)Cn1c-3nc2ccccc2c1=O	2.5
O=C1c2c(O)ccc(O)c2C(=O)c2c(NCCNCCO)ccc(NCCNCCO)c21 [MITOXANTRONE]	13

Test system: MCF7
Assay: Growth inhibition of MCF7 cells after 4 days
Type: functional
Conditions: Homo sapiens, MCF7, 96 h
Method in brief: as §3

GI50 [µM]	SMILES
> 20	O=c1c2ccccc2nc2n1Cc1cc3c(CN4CCOCC4)c(O)ccc3nc1-2
2	CN(C)CCOc1ccc2nc3c(cc2c1)Cn1c-3nc2ccccc2c1=O
10	O=c1c2cc(O)c(O)cc2nc2n1Cc1cc3ccccc3nc1-2 [17,18-DIHYDROXYLUOTONIN A]
> 20	COc1cccc2c(=O)n3c(nc12)-c1nc2ccccc2cc1C3 [16-METHOXYLUOTONIN A]
> 1	CCc1c2c(nc3ccc(OC(=O)N4CCC(N5CCCCC5)CC4)cc13)-c1cc3c(c(=O)n1C2)COC(=O)[C@]3(O)CC [IRINOTECAN]
> 20	O=c1c2cccnc2nc2n1Cc1cc3ccccc3nc1-2 [16-AZALUOTONIN A]
2	Nc1cccc2c(=O)n3c(nc12)-c1nc2ccccc2cc1C3 [16-AMINOLUOTONIN A]
13	CN(C)Cc1c(O)ccc2nc3c(cc12)Cn1c-3nc2ccccc2c1=O
3	CCN(CC)CCOc1ccc2nc3c(cc2c1)Cn1c-3nc2ccccc2c1=O
10	O=c1c2cccc(Cl)c2nc2n1Cc1cc3ccccc3nc1-2 [16-CHLOROLUOTONIN A]
> 20	COc1cc2nc3n(c(=O)c2cc1OC)Cc1cc2ccccc2nc1-3 [17,18-DIMETHOXYLUOTONIN A]
> 20	CC(=O)Nc1cccc2c(=O)n3c(nc12)-c1nc2ccccc2cc1C3 [16-ACETAMIDOLUOTONIN A]
0.05	CC[C@@]1(O)C(=O)OCc2c1cc1n(c2=O)Cc2cc3c(CN(C)C)c(O)ccc3nc2-1 [TOPOTECAN]
> 20	COc1ccc2nc3c(cc2c1)Cn1c-3nc2ccccc2c1=O [10-METHOXYLUOTONIN A]
3	O=c1c2ccccc2nc2n1Cc1cc3ccccc3nc1-2 [LUOTONIN A]
> 20	O=c1c2ccccc2nc2n1Cc1cc3cc(O)ccc3nc1-2 [10-HYDROXYLUOTONIN A]

SMILES	GI50 [µM]
CC[C@@]1(O)C(=O)OCc2c1cc1n(c2=O)Cc2cc3ccccc3nc2-1 [CAMPTOTHECIN]	0.01

Test system: HL-60
Assay: Growth inhibition of human HL60 cells by Almar blue assay
Type: functional
Conditions: not given
Method in brief: as §1

GI50 [µM]	SMILES
4	CN(C)CCOc1ccc2nc3c(cc2c1)Cn1c-3nc2ccccc2c1=O
> 40	O=c1c2cc(O)c(O)cc2nc2n1Cc1cc3ccccc3nc1-2 [17,18-DIHYDROXYLUOTONIN A]
15	Nc1cccc2c(=O)n3c(nc12)-c1nc2ccccc2cc1C3 [16-AMINOLUOTONIN A]
20	CN(C)Cc1c(O)ccc2nc3c(cc12)Cn1c-3nc2ccccc2c1=O
4	CCN(CC)CCOc1ccc2nc3c(cc2c1)Cn1c-3nc2ccccc2c1=O

SMILES	GI50 [µM]
CC[C@@]1(O)C(=O)OCc2c1cc1n(c2=O)Cc2cc3ccccc3nc2-1 [CAMPTOTHECIN]	0.03
O=C1c2c(O)ccc(O)c2C(=O)c2c(NCCNCCO)ccc(NCCNCCO)c21 [MITOXANTRONE]	0.01

Reference: ChEMBL document CHEMBL1139925, “Synthesis and topoisomerase poisoning activity of A-ring and E-ring substituted luotonin A derivatives” (2007)
